Results: PMC11019407 (RSC Advances, 2024)
Converted amounts (≈) assume the structure as drawn.

Key:
[1] = tested on: C. albicans, T. mentagrophytes, T. rubrum, and M. gypseum; assay: Antifungal activity, paper disk diffusion, statements over all fungi; format: cell-based; settings: all fungus
In short: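 Fungi (C. albicans, T. mentagrophytes, T. rubrum, M. gypseum) were swabbed onto Potato Dextrose Agar plates. Inocula were prepared in LB broth for 24 h at 37 °C. 6 mm paper disks were loaded with 30 μL of test compound at 3.125–300 μM. Fluconazole (1 mg mL−1) was the standard.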

[2] = tested on: NO production in RAW264.7 cells; assay: Inhibition of NO production in LPS-stimulated RAW264.7 cells; format: cell-based; settings: Mus musculus, RAW264.7, read-out: IC50 of NO inhibition
In short: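 RAW 264.7 cells were grown in DMEM with 2 mM L-glutamine, 10 mM HEPES, 1 mM sodium pyruvate and 10% FBS. Cells were seeded at 2 × 10^5 per well and incubated 3 days at 37 °C, 5% CO2. Nitric oxide was quantified with Griess reagent, L-NMMA served as positive control, and IC50 was reported.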

[3] = tested on: E. coli, P. aeruginosa, MRSA, S. faecalis; assay: Antibacterial activity, paper disk diffusion, statements over several bacteria; format: cell-based; settings: for inhibition in words: printed as E. coli, P. aeruginosa, and MRSA in the antifungal section
In short: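 Bacteria (E. coli, P. aeruginosa, S. faecalis, MRSA) were grown in LB broth for 24 h at 37 °C, then swabbed evenly onto Mueller–Hinton agar. 6 mm paper disks received 30 μL of test compound at 3.125–300 μM. Ampicillin (1 mg mL−1) was the standard.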

α-glucosidase enzyme = α-glucosidase enzyme (Saccharomyces cerevisiae, UniProt P53341); assay: Alpha-glucosidase inhibition; format: biochemical
α-glucosidase enzyme, sequence (P53341 whole entry): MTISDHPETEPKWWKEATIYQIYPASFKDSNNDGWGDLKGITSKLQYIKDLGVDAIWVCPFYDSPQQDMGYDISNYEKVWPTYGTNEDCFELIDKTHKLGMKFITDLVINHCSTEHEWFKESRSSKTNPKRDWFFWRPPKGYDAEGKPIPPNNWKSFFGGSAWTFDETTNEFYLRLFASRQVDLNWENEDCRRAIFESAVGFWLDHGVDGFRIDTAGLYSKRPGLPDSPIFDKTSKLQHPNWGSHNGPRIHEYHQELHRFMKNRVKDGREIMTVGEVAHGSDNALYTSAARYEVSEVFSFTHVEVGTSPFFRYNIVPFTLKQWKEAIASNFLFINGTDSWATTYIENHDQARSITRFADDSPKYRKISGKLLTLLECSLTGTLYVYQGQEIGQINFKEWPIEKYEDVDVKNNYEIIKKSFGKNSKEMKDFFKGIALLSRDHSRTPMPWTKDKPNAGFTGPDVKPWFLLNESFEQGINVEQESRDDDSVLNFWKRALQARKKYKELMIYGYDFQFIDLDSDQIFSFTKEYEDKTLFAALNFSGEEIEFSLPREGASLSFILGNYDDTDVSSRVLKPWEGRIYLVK

IC50 [2] [µM]	Compound	antifungal inhibition in words [1]	further results
	COC(=O)C1=CO[C@@H](O[C@@H]2O[C@H](CO)[C@@H](O)[C@H](O)[C@H]2O)[C@H]2[C@@H]1[C@H](O)C[C@]2(C)OC(C)=O [Compound 3, barlerin]	weak inhibitions or inactive	
18.2 ± 0.7	C[C@H]1[C@H](C)CC[C@]2(C(=O)O)CC[C@]3(C)C(=CC[C@@H]4[C@@]5(C)CC[C@H](O)C(C)(C)[C@@H]5CC[C@]43C)[C@H]12 [Compound 7, ursolic acid]		inhibition in words [3]: weak inhibitions or inactive
	O=C(O)c1c[nH]c2ccccc12 [Compound 6, indole-3-carboxylic acid]		inhibition in words [3]: weak inhibitions or inactive
25.9 ± 3.32	C[C@]1(OC(=O)/C=C/c2ccccc2)C[C@@H](O)[C@]2(O)C=CO[C@@H](O[C@@H]3O[C@H](CO)[C@@H](O)[C@H](O)[C@H]3O)[C@@H]21 [Compound 4, harpagoside]	weak inhibitions or inactive	
41.3	[H]/N=C(/NC)NCCC[C@H](N)C(=O)O [L-NMMA, reference compound]		
	C[C@@H]1O[C@@H](O[C@@H]2[C@@H](O)[C@H](OCCc3ccc(O)c(O)c3)O[C@H](CO)[C@H]2OC(=O)/C=C/c2ccc(O)c(O)c2)[C@H](O)[C@H](O)[C@H]1O [Compound 12, verbacoside]	weak inhibitions or inactive	IC50 (α-glucosidase enzyme): 42.4 µM
	CC1(C)S[C@@H]2[C@H](NC(=O)[C@H](N)c3ccccc3)C(=O)N2[C@H]1C(=O)O [ampicillin, reference compound]		MIC ([3]; read-out: MIC values against four bacteria): 3.12 to 6.25 µM (≈ 1.09 to 2.18 µg/mL)
	C[C@@H]1CC[C@]2(C(=O)O)CC[C@]3(C)C(=CC[C@@H]4[C@@]5(C)CC[C@H](O)[C@@](C)(CO)[C@@H]5CC[C@]43C)[C@@H]2[C@]1(C)O [Compound 9, rotundic acid]	weak inhibitions or inactive	
